Series [1] deals with sphingolipids of C. neoformans. Put plainly: Sphingolipid profiling by TLC and LC-MS. It counts as cell-based.
A further series concerns Coccidioides spp. It counts as cell-based.
For another series, the system named is Paecilomyces variotii. Description: In vitro susceptibility testing. It counts as cell-based. To be noted: QC FTL strains. In a few lines: (§1)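 Inoculum prepared per CLSI M27-A3. Plates incubated at 37°C with 5% CO2 for 24 to 96 h. MIC was the lowest concentration inhibiting 50% of growth versus the drug-free control. Minimum fungicidal concentration was also measured: serial dilutions from wells were plated on YPD agar, and MFC was the lowest concentration yielding three or fewer colonies (99% of inoculum killed).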

Series [2] in a line: Pharmacokinetics of BHBM in mice. It counts as in vivo, mouse (C3H/HeN). To be noted: for half-life: C3H/HeN, mouse, plasma, ip, IS/IN mice. The gist of the method:
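Test compound was dissolved at 10 mg/ml (stock) in cremophor-ethanol 1:1 and diluted in PBS to 200 or 400 µg/ml. C3H/HeN mice (n = 3), either healthy or immunocompromised and P. murina-infected, received 0.8 or 1.6 mg/kg i.v. (tail vein) or i.p. in 100 µl. Blood was taken into K2EDTA predose and at 0.5, 1, 2, 4, 8, 12 and 24 h, and plasma stored at −80°C. t1/2 = 0.693/λz.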

A further series concerns Blastomyces dermatitis. Description: In vitro susceptibility testing. Format: cell-based. To be noted: FTL strains (10). In a few lines: as §1
A further series concerns Cryptococcus gattii. Description: In vitro susceptibility testing. It counts as cell-based. In a few lines:
as §1

In series [3] the test system is Bone marrow-derived macrophages. It counts as cell-based.
Series [4] has as its system GlcCer synthesis in J774.16 cells. Description: Labeling of mammalian cells with [3H]palmitate, TLC of GlcCer. Format: cell-based, murine. To be noted: [3H]palmitate labeling, 6 h. In a few lines:
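J774.16 macrophages (5 × 10^6 cells/ml) adhered for 14 h in six-well plates. They were exposed for 4 h to test compound at the concentrations used for the fungal labeling, then given 30 µCi/ml [3H]palmitic acid for a further 2 h.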

In the next series the test system is C. neoformans cells. Description: In vitro killing assay. It counts as cell-based. The gist of the method: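 An overnight C. neoformans culture was washed in PBS and resuspended in HEPES-buffered YNB, pH 7.4. 2 × 10^4 cells were exposed to 1, 2 or 4 µg/ml test compound in 10 ml (0.4% DMSO final), at 37°C, 5% CO2, on a rotary shaker at 200 rpm. Aliquots taken at time points were diluted, plated on YPD, incubated 72 h at 30°C, and CFU counted.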

In a further series the test system is J774 cells. Description: In vitro toxicity. Format: cell-based, murine. In a few lines: (§2)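 J774.16 murine macrophages were kept in DMEM with 10% FBS and 1% pen-strep, and used until passage eight. At passage 7, 10^5 cells/well were allowed to adhere for 14 h. Test compound was then added at 0.1 to 100 µg/ml, with drug-free wells as controls. Incubation at 37°C, 5% CO2.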

Another series can be described thus: In vitro toxicity. It counts as cell-based, murine. To be noted: mouse, J774.16 macrophage cells. In a few lines: as §2
For a further series, the system named is Candida krusei. Description: In vitro susceptibility testing. It counts as cell-based. The gist of the method:
as §1

The test system of the next series is C. neoformans. Description: Synergism assay. Format: cell-based.
The mark [5] stands for this setting: TLC, confirmed by mass spectrometry.

Converted amounts (≈) assume the structure as drawn.

As a reminder, the half-life is how long it takes for the measured level to halve. Lower therefore signals fast loss. For orientation: EC50 means the concentration that produces a half-maximal response. Lower therefore signals an effect from little substance.

Take `Cc1ccccc1C(=O)NN=Cc1ccc(O)c(Br)c1` [BHBM, N′-(3-bromo-4-hydroxybenzylidene)-2-methylbenzohydrazide]: the “levels of C18 hydroxyceramide and its desaturated and methylated forms” value in [1] (LC-MS, D0 data not shown) is listed as “decreased”. In series [1] (setting [5]), the GlcCer levels entry is given as “decrease”. Moreover, the “dihydroceramide, sphingosine, and sphingosine-1-phosphate” value in series [1] (setting [5]) is “increased”. In addition, the MIC range was 8 to 16 µg/mL in the series on Coccidioides spp.; greater than 16 µg/mL in the series with Paecilomyces variotii; 0.5−1 µg/ml against Blastomyces dermatitis; 0.5−2 µg/ml with Cryptococcus gattii (FTL strains (10)); 0.5−1 µg/ml against Cryptococcus gattii (MDPL strains (3)); 16 µg/mL (≈ 48 µM) in the series with Candida krusei (ATCC 6258 (MDPL strain)). The results for the MIC range with Candida krusei (MDPL strain (1)) and against Candida krusei (QC FTL strains) were 32 µg/mL (≈ 96 µM) and 8 µg/mL (≈ 24 µM), respectively. Besides, the half-life is 47.4 min in [2] (0.8 mg/kg, T1/2, IP 0.8 mg/kg (low dose)) and 50.4 min in [2] (1.6 mg/kg, T1/2, IP 1.6 mg/kg (high dose)). Besides, in series [2] (upon administration, data not shown), the “distribution to brain tissue” value is given as “readily found in brain tissue”. In series [3], the “mammalian GlcCer level” value is listed as “did not significantly affect”. The “synthesis of mammalian GlcCer or other sphingolipids” value in series [4] is listed as “no significant changes”. The “incubation required to kill about 50% of the cells” value with C. neoformans cells was “at least 72 h”. In the series with C. neoformans cells (time-kill assay, 37°C, 5% CO2, pH 7.4), the type of killing entry is recorded as “concentration-dependent killing”. The EC50/MIC80 selectivity index in the series with J774 cells (J774 EC50 versus MIC) was 50. The “selectivity index (EC50/MIC ratio)” value in the series on J774 cells (macrophage cell line) is given as greater than 50. For the same compound, in “In vitro toxicity”, the response was half-maximal at 50 µg/mL (≈ 150 µM) (EC50 at 48 h). For the same compound, the interaction category entry was “additive (additive effect, FIC = 1)” in the series on C. neoformans (combined with caspofungin); “highly synergistic” with C. neoformans (combined with fluconazole); “synergistic (synergistic effect, FIC < 1)” with C. neoformans (combined with tunicamycin).

For the origin of these results see paper PMC4479701 (mBio, 2015).
